Test results published in ChEMBL document CHEMBL4229422, “Synthesis and pharmacological evaluation of pyrazolo[4,3-c]quinolinones as high affinity GABAA-R ligands and potential anxiolytics” (Bioorg Med Chem, 2018).
The source made the active and inactive calls. The rule behind the calls is not given here.

Columns and labels:
[1] = Displacement of [3H]-FNZ from benzodiazepine binding site of GABAA receptor in bovine synaptosomal membranes after 1 hr by scintillation counting method; type: cell membranes, Bos taurus
Rattus norvegicus [2] = assay: Anxiolytic activity in Wistar rat assessed as time spent on open arms at 1 mg/kg, ip administered 30 mins prior to testing measured for 5 mins by elevated plus-maze test (reference value: 20%); type: functional
How it was run: (§1)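 Adult male Wistar rats (65–75 days, 280–320 g), group-housed, 12 h light–dark, 21-22 °C, handled on four days beforehand. Doses of 0.25, 0.5, 1 and 3 mg/kg were dissolved in propylenglycol, diluted in aqueous 0.6 % v/v Tween 80 and given ip 30 min before the EPM. Vehicle controls received the same mixture. Behaviour was recorded 5 min as % time in open arms relative to open plus closed arms. About 7 rats per dose, mean ± S.E.M., ANOVA.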

Rattus norvegicus [3] = assay: Toxicity in Wistar rat assessed as change in locomotor activity at 1 mg/kg, ip administered 30 mins; type: organism-based; details: in vivo, 0.5 h
How it was run: (§2)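 Locomotor or exploratory activity was scored as the number of closed-arm entries during the 5 min EPM session. Male Wistar rats (280–320 g) received 0.25–3 mg/kg ip 30 min beforehand, in propylenglycol diluted with 0.6 % v/v Tween 80. Vehicle-injected controls were included. About 7 rats per dose, ANOVA.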

Rattus norvegicus [4] = assay: Toxicity in Wistar rat assessed as change in locomotor activity at 0.25 to 3 mg/kg, ip administered 30 mins; type: organism-based; details: in vivo, 0.5 h; how it was run: as §2
Rattus norvegicus [5] = assay: Anxiolytic activity in Wistar rat assessed as increase in time spent on open arms at 0.5 mg/kg, ip administered 30 mins prior to testing measured for 5 mins by elevated plus-maze test; type: functional, organism-based; how it was run: as §1
Rattus norvegicus [6] = assay: Anxiogenic activity in Wistar rat assessed as reduction in time spent on open arms at 0.25 to 3 mg/kg, ip administered 30 mins prior to testing measured for 5 mins by elevated plus-maze test; type: functional, organism-based; how it was run: as §1
Rattus norvegicus [7] = assay: Anxiogenic activity in Wistar rat assessed as reduction in time spent on open arms at 0.25 to 0.5 mg/kg, ip administered 30 mins prior to testing measured for 5 mins by elevated plus-maze test; type: functional, organism-based; how it was run: as §1

| IC50 [1] [nM] | Ki [1] [nM] | Compound | other results |
| --- | --- | --- | --- |
| 0.542 | 0.288 | COc1ccc(-n2nc3c4cc(C)ccc4[nH]cc-3c2=O)cc1 | Activity (Rattus norvegicus [2]): 50%; Activity (Rattus norvegicus [3]): Non-Toxic |
| 1.84 | 0.98 | COc1ccc2[nH]cc3c(=O)n(-c4ccc(F)cc4)nc-3c2c1 | – |
| 0.37 | 0.196 | Cc1ccc2[nH]cc3c(=O)n(-c4ccccc4F)nc-3c2c1 | – |
| 0.326 | 0.173 | COc1ccc(-n2nc3c4cc(Br)ccc4[nH]cc-3c2=O)cc1 | Activity (Rattus norvegicus [4]): Non-Toxic; Activity (Rattus norvegicus [5]): Active |
| 1.15 | 0.612 | Cc1ccc2[nH]cc3c(=O)n(-c4ccc(F)cc4)nc-3c2c1 | – |
| 0.589 | 0.313 | Cc1ccc2[nH]cc3c(=O)n(-c4ccccc4)nc-3c2c1 | – |
| 1.5 | 0.797 | COc1ccc2[nH]cc3c(=O)n(-c4ccccc4F)nc-3c2c1 | – |
| 1.47 | 0.78 | O=c1c2c[nH]c3ccc(Br)cc3c-2nn1-c1ccc(F)cc1 | Activity (Rattus norvegicus [6]): Active; Activity (Rattus norvegicus [4]): Toxic |
| 0.823 | 0.437 | O=c1c2c[nH]c3ccc(Br)cc3c-2nn1-c1ccccc1 | Activity (Rattus norvegicus [7]): Active |
